pIC50: −log10 of the molar value.
Legend:
[1] = molecular target: T1, Mitogen-activated protein kinase kinase kinase 5 (Homo sapiens, UniProt Q99683); assay: Inhibition of ASK1 (unknown origin)
T1 sequence (Q99683 whole entry): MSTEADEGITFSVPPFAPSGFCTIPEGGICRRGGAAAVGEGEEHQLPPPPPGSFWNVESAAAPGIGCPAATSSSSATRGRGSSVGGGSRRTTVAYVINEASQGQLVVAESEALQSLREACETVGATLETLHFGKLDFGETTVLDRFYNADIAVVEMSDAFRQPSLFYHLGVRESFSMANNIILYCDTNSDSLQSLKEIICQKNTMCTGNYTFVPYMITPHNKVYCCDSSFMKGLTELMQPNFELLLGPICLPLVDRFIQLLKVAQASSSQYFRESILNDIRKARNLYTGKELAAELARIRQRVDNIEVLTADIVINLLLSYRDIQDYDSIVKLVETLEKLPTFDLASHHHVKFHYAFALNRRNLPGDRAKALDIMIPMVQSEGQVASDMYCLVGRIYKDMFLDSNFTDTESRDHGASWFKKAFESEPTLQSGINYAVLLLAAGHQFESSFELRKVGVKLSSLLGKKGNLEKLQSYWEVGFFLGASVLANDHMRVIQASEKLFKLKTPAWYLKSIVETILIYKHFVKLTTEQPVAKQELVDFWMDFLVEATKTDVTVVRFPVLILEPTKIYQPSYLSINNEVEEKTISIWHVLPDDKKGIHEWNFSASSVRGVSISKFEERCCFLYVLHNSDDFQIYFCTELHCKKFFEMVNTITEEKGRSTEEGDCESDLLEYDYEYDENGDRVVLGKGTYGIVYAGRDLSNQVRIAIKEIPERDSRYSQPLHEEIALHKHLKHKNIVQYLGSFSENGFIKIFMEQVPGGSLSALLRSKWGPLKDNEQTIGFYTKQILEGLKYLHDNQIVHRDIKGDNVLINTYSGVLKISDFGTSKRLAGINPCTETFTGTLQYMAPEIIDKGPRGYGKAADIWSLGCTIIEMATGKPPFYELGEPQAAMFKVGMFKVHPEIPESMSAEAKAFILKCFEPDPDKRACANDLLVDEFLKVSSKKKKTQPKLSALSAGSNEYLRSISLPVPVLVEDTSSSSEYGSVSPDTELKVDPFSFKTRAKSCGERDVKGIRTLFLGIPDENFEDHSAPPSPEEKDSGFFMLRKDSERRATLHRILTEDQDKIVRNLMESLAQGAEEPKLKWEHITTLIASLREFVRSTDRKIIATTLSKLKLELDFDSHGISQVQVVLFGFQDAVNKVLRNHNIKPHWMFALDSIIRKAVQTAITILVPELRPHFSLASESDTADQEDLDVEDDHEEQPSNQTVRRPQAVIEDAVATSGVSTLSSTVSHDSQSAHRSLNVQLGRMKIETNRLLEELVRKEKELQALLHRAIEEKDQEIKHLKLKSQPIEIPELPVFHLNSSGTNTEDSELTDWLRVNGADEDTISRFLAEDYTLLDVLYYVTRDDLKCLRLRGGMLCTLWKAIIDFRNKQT
Method in brief: (§1)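 Kinase panel: 200 kinases were first screened at 1 μM inhibitor for percent inhibition. Those above 50% inhibition were then titrated for IC50. MgATP was fixed at the Km(app) determined for each enzyme.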

[2] = Antiinflammatory activity in human PBMC cells assessed as inhibition of LPS induced IL-6 production preincubated for 1 hr followed by LPS stimulation and measured after 16 hrs by MSD analysis; assay type: functional, cell-based
Method in brief: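 Human PBMCs were pretreated with compound for 1 h (<1% DMSO final), then stimulated with LPS 100 ng/ml at 37°C. Cytokines in culture media were read by MSD 4-plex: TNFα at 4 h; IL-1β, IL-6 and IL-8 at 16 h. Data are means ±S.E.M. of two independent experiments in duplicate, three donors. IC50 by 4-parameter nonlinear regression.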

[3] = molecular target: Cyclin-dependent kinase 1/cyclin B1 (Homo sapiens, UniProt P06493); assay: Inhibition of CDK1/cycB (unknown origin); assay type: protein-complex assay; method in brief: as §1
[4] = Inhibition of recombinant 6 his tagged N/C-terminal MSK1 (367 to 802 residues)/MSK2 (351 to 772 residues) (unknown origin) expressed in baculovirus infected Sf9 insect cells using KKKALSRQLSVAA as substrate incubated for 1 hr followed by substrate addition in presence of ATP; design: species or system Homo sapiens
Method in brief: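 MAPKAP family kinases were activated by p38α (1:50 molar, 250 μM ATP, 1 h, 30°C). Assays ran in 20 mM HEPES pH 7.5, 10 mM MgCl2, 1 mM DTT, 0.01% BSA, 0.0005% Tween-20, at MgATP fixed at each enzyme's Km(app). The 33P-labelled product peptide was separated by ion exchange. Duplicate experiments. MSK1 (367-802) and MSK2 (351-772) were N-terminal 6xHis constructs from Sf9 cells.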

[5] = test system: Rattus norvegicus; assay: Antiarthritic activity in chronic SCW-induced arthritis Lewis rat model assessed as inhibition of chronic paw swelling administered twice daily via oral gavage for 10 to 21 days; assay type: organism-based; conditions: time 10-21 day
Method in brief: (§2)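 Female Lewis rats (125-140 g) received a single i.p. streptococcal cell wall injection. Animals showing the acute phase were pooled, 4-8 per group over three experiments. Dosing was oral gavage b.i.d., days 10-21, in methylcellulose-Tween-20 vehicle. Hind paw volume was read by displacement plethysmometer on day 21, as % inhibition of swelling. Plasma was sampled up to 11 h after the last dose, 3 rats per dose. ED values came from fitted curves.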

[6] = Inhibition of IL-6 production in LPS induced human Whole blood cell preincubated with compound for 1 hr followed by LPS induction and measured after 16 hrs; assay type: functional, cell-based
Method in brief: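 Human whole blood was stimulated ex vivo with LPS 100 ng/ml. Plasma cytokines were read by MSD 4-plex: TNFα at 4 h; IL-1β, IL-6 and IL-8 at 16 h. Data are means ±S.E.M. of two independent experiments in duplicate, three donors. IC50 by 4-parameter nonlinear regression.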

[7] = AUC in chronic SCW-induced arthritis Lewis rat model plasma at ED50 concentration; assay type: ADME, cell-free; method in brief: as §2

Chain of Cyclin-dependent kinase 1/cyclin B1 (P06493 whole entry, the tested form may be a part): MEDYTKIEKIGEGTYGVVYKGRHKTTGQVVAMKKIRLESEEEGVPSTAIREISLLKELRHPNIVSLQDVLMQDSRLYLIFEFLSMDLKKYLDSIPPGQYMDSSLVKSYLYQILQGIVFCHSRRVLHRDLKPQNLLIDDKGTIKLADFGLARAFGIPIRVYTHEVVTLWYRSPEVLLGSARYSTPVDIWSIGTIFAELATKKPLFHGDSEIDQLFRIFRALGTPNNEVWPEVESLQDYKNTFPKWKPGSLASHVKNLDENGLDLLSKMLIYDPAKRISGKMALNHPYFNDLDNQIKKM
Chain of Cyclin-dependent kinase 1/cyclin B1 (P14635 whole entry, further chain, the tested form may be a part): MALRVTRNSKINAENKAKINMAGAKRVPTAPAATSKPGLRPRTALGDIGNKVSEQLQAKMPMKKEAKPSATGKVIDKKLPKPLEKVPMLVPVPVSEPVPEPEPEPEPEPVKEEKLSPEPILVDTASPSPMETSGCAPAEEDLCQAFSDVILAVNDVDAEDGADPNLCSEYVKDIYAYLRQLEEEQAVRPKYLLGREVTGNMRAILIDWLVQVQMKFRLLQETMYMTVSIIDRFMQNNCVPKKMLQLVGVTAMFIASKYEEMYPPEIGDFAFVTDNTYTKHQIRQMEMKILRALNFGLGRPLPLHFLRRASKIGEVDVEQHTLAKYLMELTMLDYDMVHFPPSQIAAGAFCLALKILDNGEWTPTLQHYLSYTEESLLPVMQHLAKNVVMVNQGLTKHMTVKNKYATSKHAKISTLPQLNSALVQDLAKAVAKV

## Cc1ccc(-c2ccc3c(ccc4sc5c(c43)NC[C@@H](C)NC5=O)n2)cn1
[1]
  pIC50: 7.22
[2]
  pIC50: 5.85
[3]
  pIC50: 6.45
[4]
  pIC50: < 6.00
[5]; Rattus norvegicus, Lewis
  ED50: 20 mg/kg
[5]; rat, in vivo, po
  ED80: 50 mg/kg
[6]
  pIC50: 4.99
[7]
  AUC: 34 µM·h
